KCNQ1 pot: potentiators or activators of human KCNQ1 potassium channel; CHO-K1 KCNQ1, thallium flux FluxOR fluorescence; stronger effect = higher value; P51787; actives 0.35% (n = 310,000); B-score at 10 µM;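 active = fluorescence ratio B-score, a plate-corrected score, at least three library SD, with initial intensity B-score within 5 SD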
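assay system = KCNQ1-transfected CHO-K1 cells | medium = assay buffer with matched DMSO | probe or stimulus = depolarizing K+/Tl+ stimulus, K2SO4 and Tl2SO4 each 12.5 mM in 5x stock | dosing = single dose | incubation = dye 90 min, compound 20 min, room temperature | detection = kinetic FluxOR fluorescence, 10 s baseline plus 110 s post-stimulus | evaluation = ratio B score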
KCNQ1 inh: blocks the human KCNQ1 potassium channel; B-score at 10 µM; P51787; CHO-K1 KCNQ1, FluxOR thallium flux fluorescence; stronger effect = higher value; actives 1.3% (n = 310,000);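 active = compounds whose thallium flux B-score, printed positive for inhibition, exceeds three library SD while starting fluorescence stays within three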;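 note: channel opened by potassium depolarization with thallium stimulus after 20 min compound exposure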
KCNK3 block: human KCNK3 channel inhibition, primary screen. B-score at 10 µM. CHO-KCNK3 thallium flux, FluxOR fluorescence; stronger effect = lower value. AID 602410. actives 0.84% (n = 340,000);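 active = B-score under library mean minus 4 SD, starting fluorescence ratio at most library mean plus 5 SD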;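 note: more negative B-score means stronger inhibition of thallium flux through KCNK3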
Kir21 inh: blocks the mouse Kir2.1 inward-rectifier potassium channel; actives 0.85% (n = 310,000); HEK293-Kir2.1, FluxOR thallium flux fluorescence; stronger effect = lower value; B-score at 10 µM; P35561;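 active = fluorescence ratio B-score at or below minus 3 SD of library scores, with starting-brightness B-score within 2 SD, cut at about -4.2 in these data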;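 note: channel flux triggered by added potassium and thallium sulfate stimulus; B-score of peak minus minimum fluorescence over baseline after thallium stimulus; more negative B-score means stronger Kir2.1 block with less thallium influx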
KCNK9 inh: inhibitors of human KCNK9 two-pore domain potassium channel; Q9NPC2; HEK293 KCNK9, FluxOR thallium flux fluorescence; stronger effect = lower value; B-score at 10 µM; actives 1.2% (n = 310,000); AID 488922;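 active = ratio B-score over 3 SD below the library mean, with starting fluorescence within 5 SD of its mean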;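 note: negative B-score means less thallium flux so channel inhibition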
hERG rescue: compounds protecting human hERG from proarrhythmic drug block; CHO-hERG, FluxOR thallium flux, dofetilide IC70 present; activation (rescue from dofetilide block), less the hit threshold, % at 10 µM; actives 0.51% (n = 310,000); AID 1511;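 active = activation above the mean of controls blocked by dofetilide plus 5 SD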;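 note: thallium influx through hERG after potassium depolarization seen as dye fluorescence rise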
KCNK9 inh conf: confirmation of human KCNK9 potassium channel inhibitors | shares compounds with KCNK9 inh | HEK293 KCNK9 cells, FluxOR thallium flux fluorescence | inhibition, % at 10 µM | actives 43% (n = 4,900) | AID 492992;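 active = thallium signal inhibited by more than 5 SD of the compound-free buffer control wells, on both duplicate plates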;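 note: 0% = assay buffer control wells without compound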
Kir21 sel: tests whether KCNK9 modulators also affect mouse Kir2.1 | shares compounds with KCNK9 inh | Kir2.1 cells, FluxOR thallium flux fluorescence | inhibition, % at 10 µM | actives 4% (n = 4,900) | AID 492993;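 active = thallium signal drop more than 5 SD beyond the mean of the no-compound control wells, seen in both duplicate plates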;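 note: signal is fluorescence rise after thallium addition divided by baseline fluorescence; plate controls were assay buffer only for no effect and full block by chlorpromazine control for full effect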
HEK293 Tl ctr: second check of KCNK9 modulator effects in non-induced HEK293 cells | AID 492997 | shares compounds with KCNK9 inh | inhibition, % at 10 µM | FluxOR thallium flux | actives 40% (n = 4,900);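 active = thallium signal drop beyond 5 SD of the untreated control mean, on both duplicate plates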;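 note: plate controls were buffer only IC0 wells for no effect and SID17386958 at its maximal inhibitory level for full effect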
Starred values were filed as active, the others as inactive; i = inactive; · = not tested or not shown. An excerpt weighted towards active compounds, which were near 3.7% of everything screened.

SMILES	KCNQ1 pot	KCNQ1 inh	KCNK3 block	Kir21 inh	KCNK9 inh	hERG rescue	KCNK9 inh conf	Kir21 sel	HEK293 Tl ctr
CC1CCN(Cc2c(C(=O)N/N=C/c3ccc(OC(C)C)cc3)nnn2-c2nonc2N)CC1	i	i	i	0.3	i	-15	i	i	i
COc1ccc(C(C(=O)NC2CCCCC2)N(C(=O)c2ccco2)c2ccccc2C(C)=O)cc1OC (stereo not given)	i	i	i	-1.1	i	-7	·	·	·
CC(c1ccccc1)N(CC(=O)NC1CCCCC1)S(=O)(=O)c1cccc(C(F)(F)F)c1 (stereo not given)	i	i	i	0.48	-8.2*	-9	49%*	i	47%*
OCCNCCCOc1ccc(Cl)cc1Br	i	i	i	-1.6	i	-15	·	·	·
CC(/C=N/NC(=O)c1nnn(-c2nonc2N)c1CN(C)C)=C\c1ccco1	i	i	i	-1.1	i	-7	·	·	·
CC(NC(=O)[C@@H](C)NC(=O)[C@@H]1Cc2ccccc2CN1C(=O)OC(C)(C)C)c1ccccc1 (stereo not given in full)	i	i	i	-0.82	i	-11	·	·	·
COCC1CCCCN1C(=O)c1cc(COc2ccc3ncccc3c2)on1 (stereo not given)	i	i	i	-0.65	i	-14	·	·	·
O=C(/C=C/c1ccc(OC2CSC2)cc1)c1ccccc1	i	i	i	-1.6	-16*	-10	42%*	i	28%*
Cc1ccc2c(c1)CCCN2C(=O)CSc1ccccc1	i	i	i	-3.4	i	-11	i	i	i
COc1ccc(NS(=O)(=O)c2cccc3nsnc23)cc1OC	i	i	i	0	i	-3	·	·	·
Cc1cccc(C(=O)NN2C(=O)C3C(c4ccccc4)C=CC(c4ccccc4)C3C2=O)c1 (stereo not given)	i	i	i	0.29	-13*	1	41%*	i	i
CCOc1ccccc1C(=O)N1CCN(C(c2ccccc2)c2ccccc2)CC1	i	i	i	-0.02	-8.4*	-12	i	i	26%*
COc1ccc2oc(C(=O)N(C)CCOc3ccc(Cl)cc3)c(C)c2c1	i	i	i	1.1	i	-7	i	i	i
O=C(c1ccccc1)n1ccc(-c2cnc(-c3ccccc3)s2)n1	i	i	i	0.9	i	-9	·	·	·
CC(=O)c1ccc(S(=O)(=O)Nc2cc3c(cc2C(C)=O)OCO3)cc1	i	i	i	-1	i	-5	·	·	·
Cc1cc(C)n(-c2nnc(C)n2/N=C/c2cc(Br)ccc2OCc2ccccc2)n1	i	i	i	0.48	-8.6*	-14	41%*	i	i
Cc1ccc(NC2CCCN(C(=O)c3cn(C)c4ccccc34)C2)cc1C (stereo not given)	i	i	i	-0.47	i	-12	i	i	i
COc1cccc(CN(C)C(=O)CN2C(=O)NC(c3ccccc3)(c3ccccc3)C2=O)c1	·	·	i	·	·	·	·	·	·
CCn1cnc2c1c(=O)n(Cc1cccc([N+](=O)[O-])c1)c(=O)n2Cc1ccccc1	i	i	i	1.3	i	-7	i	i	i
O=C(Nc1ccccn1)c1ccccc1	·	·	i	·	·	·	·	·	·
O=C(Nc1nc(-c2cc(Cl)sc2Cl)cs1)c1cccs1	i	i	-12*	0.94	-8.9*	-13	50%*	i	i
CC(NC(=O)c1ccc(CS(=O)(=O)c2cccc(C(F)(F)F)c2)o1)c1ccc2c(c1)OCCO2 (stereo not given)	i	i	i	0.19	i	-12	i	i	i
CCCCCn1c(=O)c(C(=O)c2ccccc2)nc2ccccc21	i	i	i	-1.1	-15*	-12	46%*	i	30%*
O=C(NCc1cc(Br)cc(Br)c1OC(=O)c1ccccc1[N+](=O)[O-])c1ccccc1	i	i	i	0.42	-9.9*	-13	62%*	i	34%*
C(#Cc1c(-c2ccsc2)sc2ccccc12)c1ccsc1	·	·	i	·	·	·	·	·	·
SMILES	KCNQ1 pot	KCNQ1 inh	KCNK3 block	Kir21 inh	KCNK9 inh	hERG rescue	KCNK9 inh conf	Kir21 sel	HEK293 Tl ctr
CC(Sc1ccc(Cl)cc1)C(=O)N(C)CC(=O)Nc1ccc(N2CCOCC2)cc1 (stereo not given)	i	i	i	2.4	i	-10	·	·	·
CCn1c(=O)c(=O)[nH]c2cc(C(=O)N(C)Cc3ccc(OC)c(F)c3)ccc21	i	i	i	1.7	i	-3	·	·	·
COCC(=O)NC1CCN(S(=O)(=O)c2ccc(C(=O)O)cc2)CC1	i	i	i	0.07	i	-10	·	·	·
COc1ccc(OC)c(CN2CCN(Cc3cccc4ccccc34)CC2)c1	i	i	i	-0.38	i	-20	i	i	i
O=C(c1ccccc1)c1nn(-c2ccccc2)c2nnc(Cc3ccccc3)c(=O)n12	i	i	i	3	i	-20	i	i	i
Cc1noc(NS(=O)(=O)c2ccc(NC(=O)Cc3ccc([N+](=O)[O-])cc3)cc2)c1C	i	i	i	0.53	i	-4	·	·	·
Fc1cccc(Cl)c1Cc1noc(/C=C/c2ccccc2)n1	i	i	i	0.08	i	1	i	i	i
COc1cccc(NC(=O)/C=C/c2ccc(S(=O)(=O)N3CCOCC3)cc2)c1	·	·	i	·	·	·	·	·	·
CC(C)(C)c1cc(C(=O)N/N=C/c2cc3c(cc2Br)OCO3)n[nH]1	i	i	i	0.43	i	-15	·	·	·
O=C(/C(=C/c1ccccc1)c1ccccc1)N1CCCCC1	i	i	i	-0.6	i	-8	·	·	·
Cc1nnc(-c2ccccc2)c(=O)n1/N=C/c1c(O)ccc2ccccc12	i	8*	i	0.57	-8.8*	-6	38%*	i	34%*
CN(Cc1ccc(F)cc1)C(=O)COc1ccccc1-c1ccccc1	i	i	i	-1.3	i	-3	·	·	·
Cc1c(Cl)cccc1NC(=S)C(=C([O-])c1ccc(Cl)s1)[n+]1ccccc1	·	·	i	·	·	·	·	·	·
CCOC(=O)c1ccccc1NC(=O)COC(=O)c1c(CC)noc1C	i	i	i	-4.5	i	-5	·	·	·
Cc1ccc2c(CSc3nnnn3C)cc(=O)oc2c1	i	i	i	-0.69	i	-12	·	·	·
COc1cccc(Oc2ccc(N/C=C/C(=O)C(C)(C)C)cc2)c1	i	i	i	-0.51	i	-9	·	·	·
C(=N\N1CCN(C2c3ccccc3-c3ccccc32)CC1)/c1ccccn1	i	i	i	-0.21	i	-8	·	·	·

Screening data as filed in PubChem BioAssay.
